One data set deals with T. cruzi epimastigotes. The data set is described as follows: microbe, parasite or virus in culture. Type of data set: cell-based, Trypanosoma cruzi. The note with it: for inhibition of T. cruzi epimastigote proliferation, potency: wild type epimastigotes.
In another data set the test system is T. brucei (GVR35-VSL2). The data set is described as follows: Mouse model of stage II HAT. Type of data set: in vivo, Trypanosoma brucei. The settings on record: single ip dose 40 mg/kg.
The target of data set [1] is T1, PSMB4^I29M T. cruzi proteasome (Trypanosoma cruzi, UniProt Q4CU77+Q4D8U7, I29M).
T1 sequence (Q4CU77 1-206 I29M): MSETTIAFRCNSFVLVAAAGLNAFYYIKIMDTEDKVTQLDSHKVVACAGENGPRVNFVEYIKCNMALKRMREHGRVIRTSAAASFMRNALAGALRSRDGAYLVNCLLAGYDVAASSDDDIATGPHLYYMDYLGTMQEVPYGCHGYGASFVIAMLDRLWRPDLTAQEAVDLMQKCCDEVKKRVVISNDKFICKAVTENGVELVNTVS
T1 sequence (Q4D8U7 111-311): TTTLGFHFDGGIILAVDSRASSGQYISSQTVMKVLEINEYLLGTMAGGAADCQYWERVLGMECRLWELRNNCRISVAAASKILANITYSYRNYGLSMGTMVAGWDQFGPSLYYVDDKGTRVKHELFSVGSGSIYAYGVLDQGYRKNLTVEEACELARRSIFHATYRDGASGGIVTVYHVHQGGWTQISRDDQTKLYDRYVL
The data set is described as follows: Proteasome proteolytic activities, PSMB4^I29M T. cruzi proteasome. The note with it: mean ± s.e.m., n=3. Type of data set: biochemical.

Data set [2] deals with ubiquitylated proteins in T. cruzi epimastigotes. In words: Accumulation of ubiquitylated proteins in T. cruzi epimastigotes. The format is cell-based. The settings on record: Trypanosoma cruzi, read-out: ubiquitylation EC50, T. cruzi epimastigotes. In outline:
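T. cruzi epimastigotes were seeded at 1 × 10^7 cells/well in LIT medium and exposed to DMSO (0.2%) or a range of test compound concentrations for 2–12 h at 27 °C. Cells were pelleted, washed twice in PBS, and lysed for 20 min on ice in Tris pH 7.4/NaCl/1% CHAPS buffer with protease inhibitors and N-ethylmaleimide. Lysates were cleared at 21,000 g, 30 min, 4 °C.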

The structures appear in SMILES notation. Peptide text beside a SMILES is read from it. * marks the point of attachment. Cbz = O=C(OCc1ccccc1)*

Consider `CC(C)C[C@@H](C=O)NC(=O)[C@H](CC(C)C)NC(=O)[C@H](CC(C)C)NC(=O)OCc1ccccc1` [MG132] (Cbz-Leu-Leu-Leu-aldehyde), for which the “inhibition of T. cruzi epimastigote proliferation, potency” value in the data set on T. cruzi epimastigotes is reported as “sub-micromolar potency”.
For the compound `CC(=O)NCC(=O)O.CC(=O)NCC(=O)O.N=C(N)c1ccc(N=NNc2ccc(C(=N)N)cc2)cc1` [diminazene aceturate], in the data set on T. brucei (GVR35-VSL2), the “parasite clearance / recrudescence” value is given as “did not prevent parasite recrudescence 21 days later”. Further, the “parasites in the brain” value in the data set with T. brucei (GVR35-VSL2) (ex vivo brain imaging) was “parasites were clearly detected in the brains”.
Turning to `CC(C)C[C@H](NC(=O)[C@H](Cc1ccccc1)NC(=O)c1cnccn1)B(O)O` [bortezomib], the EC50 was 160 nM in the data set with T. cruzi epimastigotes (Trypanosoma cruzi, read-out: growth inhibition EC50 on T. cruzi epimastigotes) and 62 nM in data set [2]. Moreover, in the data set with T. cruzi epimastigotes, the “inhibition of T. cruzi epimastigote proliferation, potency” value was “sub-micromolar potency”. In addition, the IC50 in data set [1] (IC50 caspase, caspase-like activity) turned out to be 540 ± 12 nM; in data set [1] (IC50 chymotrypsin, chymotrypsin-like activity), 260 ± 40 nM; in data set [1] (IC50 trypsin, trypsin-like activity), 1600 ± 58 nM.

The EC50 is the concentration at which the effect is half-maximal. The term IC50 denotes the midpoint of a concentration-inhibition curve.

The record behind these values is paper PMC5161665 (Nature, 2016).
